The source of these data is ChEMBL document CHEMBL1148402, “Anti-AIDS agents. 52. Synthesis and anti-HIV activity of hydroxymethyl (3'R,4'R)-3',4'-di-O-(S)-camphanoyl-(+)-cis-khellactone derivatives” (J Med Chem, 2004).

Some results are limits rather than exact numbers.

The nature of data set [1]: Therapeutic index (IC50/EC50) was determined. To be noted: read-out: TI. The gist of the method:
(§1)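 H9 T-cells (3 × 10^5 cells/mL) in RPMI 1640 with 10% FCS at 37 °C, 5% CO2, infected with HIV-1 IIIB (125 TCID50). Medium replaced on days 1 and 4 post-infection. Supernatant p24 antigen capture read on day 6. EC50 is the concentration suppressing replication by 50%; TI = IC50/EC50. AZT run as positive control. Averages of at least two experiments.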

In data set [2] the test system is Human immunodeficiency virus 1. As to the kind of experiment: Concentration required to inhibit HIV-1 replication in acutely infected H9 lymphocytes by 50%. The data set is classed as functional, organism-based. The method in brief: as §1
Another data set concerns H9. Kind of data set: Concentration required to inhibit uninfected H9 cell growth by 50%. The data set is classed as functional, cell-based. To be noted: Homo sapiens. The gist of the method: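 Mock-infected H9 cells handled in parallel under the same conditions as the infection assay, without virus. Viability read by XTT on day 6. IC50 is the concentration toxic to 50% of mock-infected cells. Averages of at least two experiments.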

For data set [3], the system named is Rattus norvegicus. Kind of data set: Half-life in male Sprague-Dawley rats following an intravenous bolus dose at 10-20 mg/kg. Type of data set: ADME, organism-based. The settings on record: in vivo. The gist of the method: (§2)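 Adult male Sprague–Dawley rats (approx. 250 g) dosed iv at 10-20 mg/kg and orally as a suspension at 25 mg/kg. Nine 0.4 mL blood samples taken over 8 h. Plasma levels measured by reversed-phase HPLC with UV (320 nm) and fluorescence (ex 320/em 380 nm) detection. Detection limit approx. 50 ng/mL (UV) and 10 ng/mL (fluorescence) from 0.10 mL plasma. Parameters from noncompartmental analysis; half-life from the terminal log-linear phase; N=3–4 rats.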

Data set [4] has as its system Rattus norvegicus. Kind of data set: Vss in male Sprague-Dawley rats following an intravenous bolus dose at 10-20 mg/kg. The data set is classed as ADME, organism-based. To be noted: in vivo. The gist of the method:
as §2

In data set [5] the test system is Rattus norvegicus. As to the kind of experiment: Bioavailability in rat (Sprague-Dawley) (male) (dose 10-20 mg/kg). The data set is classed as ADME, organism-based. To be noted: in vivo. The method in brief:
as §2

The subject of data set [6] is Rattus norvegicus. Kind of data set: Clearance in male Sprague-Dawley rats following an intravenous bolus dose at 10-20 mg/kg. Type of data set: ADME, organism-based. The settings on record: in vivo.
Data set [7] has as its system Rattus norvegicus. As to the kind of experiment: Volume distribution of compound in male Sprague-Dawley rats following an intravenous bolus dose at 10-20 mg/kg. The settings on record: in vivo. Type of data set: ADME, organism-based. The method in brief:
as §2

Data set [8] can be described thus: Bioavailability in male Sprague-Dawley rats following an intravenous bolus dose at 10-20 mg/kg. To be noted: rat, in vivo. Type of data set: ADME, organism-based. The gist of the method:
as §2

For `Cc1c(CBr)c(=O)oc2c3c(ccc12)OC(C)(C)[C@H](OC(=O)C12CCC(C)(C(=O)O1)C2(C)C)[C@@H]3OC(=O)C12CCC(C)(C(=O)O1)C2(C)C` (stereo partly specified), in data set [1], the selectivity ratio was above 190000. Further, the EC50 (commonly the concentration that produces a half-maximal response) in [2] turned out to be 0.11 nM. Moreover, the IC50 (usually the concentration needed to halve the response being measured) in the data set with H9 was above 20900 nM.

On to `Cc1cc(=O)oc2c3c(c(CN)cc12)OC(C)(C)[C@H](OC(=O)C12CCC(C)(C(=O)O1)C2(C)C)[C@@H]3OC(=O)C12CCC(C)(C(=O)O1)C2(C)C` (stereo partly specified), for which the selectivity ratio in data set [1] is above 102. Further, it took 148 nM to reach a half-maximal effect in [2] (EC50). The compound also registered an IC50 in the data set with H9 above 15000 nM.

As to `Cc1cc(=O)oc2c3c(c(CO)cc12)OC(C)(C)[C@H](OC(=O)C12CCC(C)(C(=O)O1)C2(C)C)[C@@H]3OC(=O)C12CCC(C)(C(=O)O1)C2(C)C` (stereo partly specified), in the data set with Rattus norvegicus [3], the T1/2 amounted to 0.867 h. The Vss – broadly, a proportionality between amount in the body and measured concentration, not a real space – with Rattus norvegicus [4] turned out to be 3.89 L/kg. The F result with Rattus norvegicus [5] is given as “Not detected”. In addition, the selectivity ratio in data set [1] was above 135. The same compound had a CL in the data set with Rattus norvegicus [6] of 284 L/h/kg. In data set [2], the EC50 is 111 nM. Also, in the data set on Rattus norvegicus [7], the Vd (commonly the apparent volume that relates the amount in the body to the concentration in plasma or blood) is 5.9 L/kg. The compound also came in with an IC50 in the data set on H9 above 15000 nM.

On to `CCN(CC)Cc1cc2ccc3c(c2oc1=O)[C@@H](OC(=O)C12CCC(C)(C(=O)O1)C2(C)C)[C@@H](OC(=O)C12CCC(C)(C(=O)O1)C2(C)C)C(C)(C)O3` (stereo partly specified), for which the selectivity ratio in data set [1] was above 4. Besides, the EC50 in data set [2] was 3670 nM. The same compound had an IC50 in the data set on H9 above 14100 nM.

As for `CC(=O)OCc1cc2c(C)cc(=O)oc2c2c1OC(C)(C)[C@H](OC(=O)C13CCC(C)(C(=O)O1)C3(C)C)[C@@H]2OC(=O)C12CCC(C)(C(=O)O1)C2(C)C` (stereo partly specified), the selectivity ratio in data set [1] was above 26. The compound also came in with an EC50 in data set [2] of 544 nM. In the data set with H9, the IC50 is above 14100 nM.

Turning to `CC(=O)OCc1cc2ccc3c(c2oc1=O)[C@@H](OC(=O)C12CCC(C)(C(=O)O1)C2(C)C)[C@@H](OC(=O)C12CCC(C)(C(=O)O1)C2(C)C)C(C)(C)O3` (stereo partly specified), the selectivity ratio in data set [1] turned out to be 676. In data set [2], this compound gave an EC50 of 17 nM. In addition, the IC50 in the data set on H9 came out at 11600 nM.

Take `CC1(C)Oc2ccc3cc(CO)c(=O)oc3c2[C@@H](OC(=O)C23CCC(C)(C(=O)O2)C3(C)C)[C@H]1OC(=O)C12CCC(C)(C(=O)O1)C2(C)C` (stereo partly specified): the selectivity ratio in data set [1] is 806. This compound also yielded an EC50 in [2] of 29 nM. This compound also showed an IC50 in the data set with H9 of 23000 nM.

As for `Cc1cc(=O)oc2c3c(c(CBr)cc12)OC(C)(C)[C@H](OC(=O)C12CCC(C)(C(=O)O1)C2(C)C)[C@@H]3OC(=O)C12CCC(C)(C(=O)O1)C2(C)C` (stereo partly specified), in data set [1], the selectivity ratio is above 88. The EC50 in data set [2] worked out at 156 nM. Also, the IC50 with H9 is above 13700 nM.

With `CC1(C)Oc2ccc3cc(CBr)c(=O)oc3c2[C@@H](OC(=O)C23CCC(C)(C(=O)O2)C3(C)C)[C@H]1OC(=O)C12CCC(C)(C(=O)O1)C2(C)C` (stereo partly specified), in data set [1], the selectivity ratio is above 186. In addition, a half-maximal effect in [2] (EC50) was put at 59 nM. Moreover, in the data set on H9, the IC50 was above 11100 nM.

`Cc1cn([C@H]2C[C@H](N=[N+]=[N-])[C@@H](CO)O2)c(=O)[nH]c1=O` [ZIDOVUDINE] returned an EC50 in [2] of 187 nM.

Regarding `Cc1c(CO)c(=O)oc2c3c(ccc12)OC(C)(C)[C@H](OC(=O)C12CCC(C)(C(=O)O1)C2(C)C)[C@@H]3OC(=O)C12CCC(C)(C(=O)O1)C2(C)C` (stereo partly specified), the T1/2 with Rattus norvegicus [3] turned out to be 3.12 h. Also, the Vss in the data set on Rattus norvegicus [4] was 18.5 L/kg. For the same compound, the selectivity ratio in data set [1] was determined as 5800. The same compound returned a CL in the data set with Rattus norvegicus [6] of 284 L/h/kg. The EC50 in data set [2] came to 4 nM. The Vd in the data set on Rattus norvegicus [7] came to 22.9 L/kg. In the data set on H9, it took 24900 nM to reach half-maximal inhibition (IC50). For the same compound, the bioavailability (as a rule, dose-corrected exposure relative to a reference, in per cent) in data set [8] was determined as 15%.

The compound `Cc1cc(=O)oc2c3c(ccc12)OC(C)(C)[C@H](OC(=O)C12CCC(C)(C(=O)O1)C2(C)C)[C@@H]3OC(=O)C12CCC(C)(C(=O)O1)C2(C)C` (stereo partly specified) came in with a T1/2 with Rattus norvegicus [3] of 2.42 h. The compound further returned a Vss with Rattus norvegicus [4] of 10.1 L/kg. The F result in the data set on Rattus norvegicus [5] is recorded as “Not detected”. For the same compound, in [2], the concentration giving a half-maximal response (EC50) was found to be 1.5 nM. In addition, the Vd in the data set with Rattus norvegicus [7] amounted to 12 L/kg. Moreover, in the data set on H9, the IC50 was 23600 nM.

Regarding `CC1(C)Oc2ccc3ccc(=O)oc3c2[C@@H](OC(=O)C23CCC(C)(C(=O)O2)C3(C)C)[C@H]1OC(=O)C12CCC(C)(C(=O)O1)C2(C)C` (stereo partly specified), in data set [1], the selectivity ratio was above 328. Moreover, in data set [2], the response was half-maximal at 49 nM (EC50). Further, the IC50 in the data set on H9 is above 16100 nM.

For `CC1(C)Oc2ccc3cc(CN)c(=O)oc3c2[C@@H](OC(=O)C23CCC(C)(C(=O)O2)C3(C)C)[C@H]1OC(=O)C12CCC(C)(C(=O)O1)C2(C)C` (stereo partly specified), in data set [1], the selectivity ratio is above 23. The compound also registered an EC50 in data set [2] of 677 nM. In the data set with H9, this compound yielded an IC50 above 15400 nM.

In the case of `CC(=O)OCc1c(C)c2ccc3c(c2oc1=O)[C@@H](OC(=O)C12CCC(C)(C(=O)O1)C2(C)C)[C@@H](OC(=O)C12CCC(C)(C(=O)O1)C2(C)C)C(C)(C)O3` (stereo partly specified), the selectivity ratio in data set [1] is 567. The compound also returned an EC50 in data set [2] of 26 nM. Half-maximal inhibition in the data set with H9 (IC50) was put at 14800 nM.
